In publication PMC3555362 (Angewandte Chemie (International Ed. in English), 2011):
Square brackets hold non-standard residues; d marks the D form. Peptide text beside a SMILES is read from it. pT = C[C@@H](OP(=O)(O)O)[C@H](N)C(=O)O; pS = N[C@@H](COP(=O)(O)O)C(=O)O

Legend:
[1] = system: polo-box domain (PBD) of polo-like kinase 1 (Plk1), wild-type (His6-PBD345-603 WT); assay: fluorescence-based thermal stability; format: binding, human; conditions: for Thermal shift, Δ: difference between wild-type and Y417A/Y421A thermal shifts
How it was run: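 Fluorescence-based thermal stability screen of phosphorylated test peptides derived from PBIP1 and TCERG1, run in parallel on wild-type Plk1 polo-box domain and on the Y417A/Y421A double mutant. The mutant was designed to weaken binding at the hydrophobic pocket, so the wild-type-minus-mutant shift reports pocket involvement.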

[2] = molecular target: polo-box domain (PBD) of Plk1, His6-PBD345-603 (Homo sapiens, UniProt P53350); assay: isothermal titration calorimetry; format: binding
Sequence of polo-box domain (PBD) of Plk1, His6-PBD345-603 (P53350 345-603): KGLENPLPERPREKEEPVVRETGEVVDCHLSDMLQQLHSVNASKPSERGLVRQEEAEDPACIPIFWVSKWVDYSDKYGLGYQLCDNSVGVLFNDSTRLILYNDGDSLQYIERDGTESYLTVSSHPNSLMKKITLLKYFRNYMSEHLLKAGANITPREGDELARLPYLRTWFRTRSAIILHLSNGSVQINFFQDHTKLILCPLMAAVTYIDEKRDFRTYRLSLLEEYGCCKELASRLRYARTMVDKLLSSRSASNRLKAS

[3] = system: PBD of human Plk1 (GPLGSPEF-PBD371-594); assay: X-ray crystal structure of peptide in complex with PBD; format: binding; conditions: crystal structures 3P36 (DPPLHSpTA), 3P37 (FDPPLHSpTA), 3Q1I (FMPPPMSpSM)

| SMILES | Thermal shift, Δ [1] [°C] | Kd [2] [µM] | difference in thermal shifts between wild-type and mutant protein (in words) ([1]; wild-type PBD versus Y417A/Y421A mutant) | affinity by ITC (in words) ([2]; ITC, 25 °C, compared with peptides without Phe71) | hydrophobic pocket binding in crystal structure (in words) [3] |
| --- | --- | --- | --- | --- | --- |
| CC(=O)N[C@@H](C)C(=O)N[C@@H](CC(=O)O)C(=O)N1CCC[C@H]1C(=O)N1CCC[C@H]1C(=O)N[C@@H](CC(C)C)C(=O)N[C@@H](Cc1c[nH]cn1)C(=O)N[C@@H](CO)C(=O)N[C@H](C(=O)N[C@@H](C)C(N)=O)[C@@H](C)OP(=O)(O)O [ADPPLHSpTA] (Ac-ADPPLHS[pT]A-NH2) | −0.2 | 1.32 |  |  |  |
| CC(=O)N[C@@H](Cc1ccccc1)C(=O)N[C@@H](CC(=O)O)C(=O)N1CCC[C@H]1C(=O)N1CCC[C@H]1C(=O)N[C@@H](CC(C)C)C(=O)N[C@@H](Cc1c[nH]cn1)C(=O)N[C@@H](CO)C(=O)N[C@H](C(=O)N[C@@H](C)C(N)=O)[C@@H](C)OP(=O)(O)O [FDPPLHSpTA] (Ac-FDPPLHS[pT]A-NH2) | 4.3 | 0.25 | significant difference in thermal shifts | increased affinity |  |
| CSCC[C@H](NC(=O)[C@H](COP(=O)(O)O)NC(=O)[C@H](CO)NC(=O)[C@H](CCSC)NC(=O)[C@@H]1CCCN1C(=O)[C@@H]1CCCN1C(=O)[C@@H]1CCCN1C(=O)[C@H](CCSC)NC(=O)[C@H](Cc1ccccc1)NC(C)=O)C(N)=O [FMPPPMSpSM] (Ac-FMPPPMS[pS]M-NH2) | 0.0 | 515 |  |  | lack of hydrophobic pocket binding |
| CC(=O)N[C@@H](CC(=O)O)C(=O)N1CCC[C@H]1C(=O)N1CCC[C@H]1C(=O)N[C@@H](CC(C)C)C(=O)N[C@@H](Cc1c[nH]cn1)C(=O)N[C@@H](CO)C(=O)N[C@H](C(=O)N[C@@H](C)C(N)=O)[C@@H](C)OP(=O)(O)O [DPPLHSpTA] (Ac-DPPLHS[pT]A-NH2) | −0.4 | 2.14 |  |  |  |
